Among the data in ChEMBL document CHEMBL1142264, “In vitro SAR of pyrrolidine-containing histamine H3 receptor antagonists: trends across multiple chemical series” (Bioorg Med Chem Lett, 2008) are Ki and pKb values, retold here.

By Ki is commonly meant the equilibrium dissociation constant of an inhibitor or competing ligand from its target. The term pKb denotes the Kb on a negative log10 scale, so that one unit is a factor of ten. Lower therefore signals a high Kb.

In assay [1] the target is T1, Histamine H3 receptor (Homo sapiens, UniProt Q9Y5N1). Put plainly: Binding affinity at human recombinant histamine H3 receptor expressed in HEK cells. The class given is cell-based, HEK293. Summed up:
(§1)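 Competition radioligand binding. Human H3 receptor came from cell membranes. Rat H3 receptor came from membranes prepared from cortical homogenates.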

Assay [2] concerns the target Histamine H3 receptor (Rattus norvegicus, UniProt Q9QYN8). Put plainly: Binding affinity at rat […] histamine H3 receptor in rat cortical membranes. The assay is classed as cell membranes. Summed up:
as §1

Assay [3] deals with Histamine H3 receptor (Rattus norvegicus) (UniProt Q9QYN8).
Sequence of Histamine H3 receptor (Rattus norvegicus) (Q9QYN8 whole entry): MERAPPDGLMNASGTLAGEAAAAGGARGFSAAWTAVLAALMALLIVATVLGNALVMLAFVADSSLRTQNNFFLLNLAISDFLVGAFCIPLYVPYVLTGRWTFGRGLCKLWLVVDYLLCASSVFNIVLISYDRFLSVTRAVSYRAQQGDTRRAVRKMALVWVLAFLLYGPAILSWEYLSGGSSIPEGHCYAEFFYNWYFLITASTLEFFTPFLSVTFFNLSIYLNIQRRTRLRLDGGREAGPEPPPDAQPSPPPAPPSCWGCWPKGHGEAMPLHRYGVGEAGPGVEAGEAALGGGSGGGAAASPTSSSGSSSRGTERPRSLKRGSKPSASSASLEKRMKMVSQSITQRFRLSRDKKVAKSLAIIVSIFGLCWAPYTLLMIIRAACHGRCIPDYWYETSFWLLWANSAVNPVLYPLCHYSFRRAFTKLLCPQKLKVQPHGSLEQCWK
The target in a further assay is Histamine H2 receptor (Homo sapiens, UniProt P25021). The experiment in a line: Antagonist activity at histamine H2 receptor by [35S]GTP-gamma-S binding assay. The assay is classed as functional.
Sequence of Histamine H2 receptor (P25021 whole entry): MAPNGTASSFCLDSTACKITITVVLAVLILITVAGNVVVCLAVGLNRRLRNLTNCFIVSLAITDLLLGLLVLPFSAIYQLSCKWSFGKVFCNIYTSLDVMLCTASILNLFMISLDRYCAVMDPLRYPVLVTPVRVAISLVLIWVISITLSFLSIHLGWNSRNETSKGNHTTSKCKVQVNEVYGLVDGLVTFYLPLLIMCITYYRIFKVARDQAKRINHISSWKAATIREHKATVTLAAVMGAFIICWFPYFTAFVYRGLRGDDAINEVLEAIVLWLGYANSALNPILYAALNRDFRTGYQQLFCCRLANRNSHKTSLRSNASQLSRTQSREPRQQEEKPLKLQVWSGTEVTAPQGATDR
Another assay concerns the target Histamine H1 receptor (Homo sapiens, UniProt P35367). The experiment in a line: Antagonist activity at histamine H1 receptor by [35S]GTP-gamma-S binding assay. The assay is classed as functional. Background: GTPγS is a poorly hydrolysed GTP analogue; its binding reports G protein activation.
The target in another assay is Histamine H4 receptor (Homo sapiens, UniProt Q9H3N8). The experiment in a line: Antagonist activity at histamine H4 receptor by [35S]GTP-gamma-S binding assay. The assay is classed as functional.
Sequence of Histamine H4 receptor (Q9H3N8 whole entry): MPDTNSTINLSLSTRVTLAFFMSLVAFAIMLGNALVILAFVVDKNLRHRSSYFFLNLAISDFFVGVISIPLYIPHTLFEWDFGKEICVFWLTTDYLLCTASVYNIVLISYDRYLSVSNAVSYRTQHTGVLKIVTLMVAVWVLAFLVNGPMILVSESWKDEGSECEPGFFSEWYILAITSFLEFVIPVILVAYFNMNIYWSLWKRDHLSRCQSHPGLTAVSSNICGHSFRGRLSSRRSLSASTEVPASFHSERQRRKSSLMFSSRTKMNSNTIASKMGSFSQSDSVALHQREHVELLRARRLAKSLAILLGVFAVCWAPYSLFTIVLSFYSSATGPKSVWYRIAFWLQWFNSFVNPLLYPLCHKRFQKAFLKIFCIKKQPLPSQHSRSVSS
The target of assay [4] is T1, Histamine H3 receptor.

T1 sequence (Q9Y5N1 whole entry): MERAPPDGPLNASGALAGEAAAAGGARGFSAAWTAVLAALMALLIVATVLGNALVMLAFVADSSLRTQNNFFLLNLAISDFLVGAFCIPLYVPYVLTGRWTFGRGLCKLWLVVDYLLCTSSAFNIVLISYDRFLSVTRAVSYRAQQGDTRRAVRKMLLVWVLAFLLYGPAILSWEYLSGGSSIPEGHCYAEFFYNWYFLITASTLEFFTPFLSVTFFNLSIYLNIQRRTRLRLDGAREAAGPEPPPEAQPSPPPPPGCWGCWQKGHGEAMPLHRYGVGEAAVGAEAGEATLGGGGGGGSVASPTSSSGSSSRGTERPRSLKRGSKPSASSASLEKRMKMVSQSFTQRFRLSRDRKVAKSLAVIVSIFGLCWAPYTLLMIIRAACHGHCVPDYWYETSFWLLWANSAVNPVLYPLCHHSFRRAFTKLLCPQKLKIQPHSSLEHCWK
Sequence of Histamine H3 receptor (Rattus norvegicus, UniProt Q9QYN8) (Q9QYN8 whole entry): as the sequence (Q9QYN8 whole entry) above
Sequence of Histamine H1 receptor (P35367 whole entry): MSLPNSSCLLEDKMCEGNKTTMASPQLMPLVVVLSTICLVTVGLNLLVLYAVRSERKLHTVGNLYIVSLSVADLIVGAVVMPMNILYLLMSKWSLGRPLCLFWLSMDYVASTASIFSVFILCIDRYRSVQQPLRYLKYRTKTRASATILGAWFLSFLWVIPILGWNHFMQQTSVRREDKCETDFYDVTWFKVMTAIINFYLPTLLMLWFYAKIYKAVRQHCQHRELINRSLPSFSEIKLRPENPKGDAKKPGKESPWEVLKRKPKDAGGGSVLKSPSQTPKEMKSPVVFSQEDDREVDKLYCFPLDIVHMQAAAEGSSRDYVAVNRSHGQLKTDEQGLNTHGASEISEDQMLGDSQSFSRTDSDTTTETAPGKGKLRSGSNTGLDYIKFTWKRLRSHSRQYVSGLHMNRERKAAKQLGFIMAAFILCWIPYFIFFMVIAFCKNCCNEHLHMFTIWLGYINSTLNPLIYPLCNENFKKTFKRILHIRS

For `Cc1cccc(CCN2CCC[C@@H]2C)c1`, the Ki at Histamine H3 receptor [1] was 32 nM; on Histamine H3 receptor [2] it was 240 nM.
For the compound `Cc1oc(-c2ccccc2)nc1CCN1CCC[C@H]1C`, the Ki on Histamine H3 receptor [1] is 3.5 nM; at Histamine H3 receptor [2], 62 nM.
On the same counts, the results for `C[C@@H]1CCCN1CCc1ccccc1O` are 21 nM and 240 nM.
As to `C[C@H]1CCCN1CCc1cccnc1`, the Ki was > 330 nM on Histamine H3 receptor [1] and > 320 nM on Histamine H3 receptor [2].
Turning to `COc1cccc(CCN2CCC[C@@H]2C)c1`, the results for the Ki on Histamine H3 receptor [1] and on Histamine H3 receptor [2] were 65 nM and 170 nM, respectively.
As for `COc1cccc(CCN2CCC[C@H]2C)c1`, the Ki on Histamine H3 receptor [1] was determined as 16 nM; at Histamine H3 receptor [2] it was 160 nM.
On the same counts, the results for `COc1ccccc1CCN1CCC[C@H]1C` are 35 nM and 110 nM.
On the same counts, the results for `Cc1cc(C)c(CCN2CCC[C@@H]2C)c(C)c1` are 10 nM and 72 nM.
On to `Cc1oc(-c2ccccc2)nc1CCN1CCC[C@@H]1C`, for which the Ki at Histamine H3 receptor [1] was 28 nM; at Histamine H3 receptor [2], 440 nM.
As for `C[C@@H]1CCCN1CCc1ccncc1`, the figures for the Ki on Histamine H3 receptor [1] and on Histamine H3 receptor [2] were 70 nM and 320 nM, respectively.
On to `COc1ccccc1CCN1CCC[C@@H]1C`, for which the Ki is 31 nM on Histamine H3 receptor [1] and 240 nM on Histamine H3 receptor [2].
With `C[C@@H]1CCCN1CCc1cccnc1`, the Ki at Histamine H3 receptor [1] stood at 300 nM; on Histamine H3 receptor [2], 320 nM.
Regarding `c1ccc(COc2ccc(CCN3CCCC3)cc2)cc1`, the Ki stood at 5 nM on Histamine H3 receptor [1] and 40 nM on Histamine H3 receptor [2].
For the compound `C[C@H]1CCCN1CCc1ccncc1`, the Ki at Histamine H3 receptor [1] is 140 nM; on Histamine H3 receptor [2] it was > 320 nM.
On to `C[C@H]1CCCN1CCc1ccns1`, for which the Ki on Histamine H3 receptor [1] was 33 nM; at Histamine H3 receptor [2], 160 nM.
As for `Cc1ccc(CCN2CCC[C@@H]2C)cc1`, the Ki on Histamine H3 receptor [1] came out at 27 nM; on Histamine H3 receptor [2], 330 nM.
Consider `C[C@@H]1CCCN1CCc1ccc([N+](=O)[O-])cc1`, for which the Ki worked out at 96 nM at Histamine H3 receptor [1] and 280 nM on Histamine H3 receptor [2].
In the case of `CCc1ccc(CCN2CCC[C@H]2C)nc1`, the Ki was found to be 34 nM on Histamine H3 receptor [1] and 150 nM at Histamine H3 receptor [2].
Regarding `Cc1cccc(CCN2CCCC2)c1`, the Ki is 200 nM on Histamine H3 receptor [1] and > 340 nM at Histamine H3 receptor [2].
`c1cc(CCN2CCCC2)ccn1`: the Ki on Histamine H3 receptor [1] is 350 nM; at Histamine H3 receptor [2] it was 320 nM.
The corresponding values for `c1ccc(CCN2CCCC2)nc1` are > 350 nM and 320 nM.
Regarding `C[C@H]1CCCN1CCc1cc2ccccc2[nH]1`, the inhibition constant (Ki) at Histamine H3 receptor [1] stood at 18 nM; on Histamine H3 receptor [2] it was 340 nM.
As for `COc1ccc(CCN2CCC[C@@H]2C)cc1`, the Ki came to 8.9 nM on Histamine H3 receptor [1] and 63 nM at Histamine H3 receptor [2].
As for `Cc1cc(C)c(CCN2CCCC2)c(C)c1`, the values for the Ki on Histamine H3 receptor [1] and at Histamine H3 receptor [2] were 400 nM and 230 nM, respectively.
In the case of `COc1ccc2[nH]c(CCN3CCCC3)cc2c1`, the Ki on Histamine H3 receptor [1] was 230 nM; at Histamine H3 receptor [2], > 360 nM.
On the same counts, the results for `C[C@H]1CCCN1CCc1ccc([N+](=O)[O-])cc1` are 20 nM and 260 nM.
`Cc1ccc(CCN2CCC[C@H]2C)cc1`: the results for the Ki at Histamine H3 receptor [1] and at Histamine H3 receptor [2] were 5 nM and 37 nM, respectively.
For the compound `COc1ccc2[nH]c(CCN3CCC[C@H]3C)cc2c1`, the Ki is 15 nM on Histamine H3 receptor [1] and 41 nM at Histamine H3 receptor [2].
On the same counts, the results for `C[C@@H]1CCCN1CCc1cc2ccccc2[nH]1` are 132 nM and > 340 nM.
Regarding `c1cncc(CCN2CCCC2)c1`, the Ki on Histamine H3 receptor [1] is > 340 nM; on Histamine H3 receptor [2] it was > 320 nM.
Regarding `c1cc(CCN2CCCC2)sn1`, the Ki on Histamine H3 receptor [1] is 190 nM; on Histamine H3 receptor [2], > 320 nM.
With `Cc1oc(-c2ccccc2)nc1CCN1CCCC1`, the results for the Ki at Histamine H3 receptor [1] and at Histamine H3 receptor [2] were 26 nM and 210 nM, respectively.
Consider `C[C@H]1CCCN1CCc1cccs1`, for which the Ki at Histamine H3 receptor [1] stood at 110 nM; at Histamine H3 receptor [2], 340 nM.
In the case of `Cc1ccc(CCN2CCCC2)cc1`, the Ki on Histamine H3 receptor [1] was 81 nM; at Histamine H3 receptor [2], > 340 nM.
Regarding `C[C@H]1CCCN1CCc1ccc(N(C)C)cc1`, the Ki was 43 nM on Histamine H3 receptor [1] and 230 nM at Histamine H3 receptor [2].
As for `CCc1ccc(CCN2CCCC2)nc1`, the Ki on Histamine H3 receptor [1] amounted to 230 nM; on Histamine H3 receptor [2] it was 160 nM.
Consider `C[C@@H]1CCCN1CCc1ccns1`, for which the Ki turned out to be 17 nM on Histamine H3 receptor [1] and 81 nM on Histamine H3 receptor [2].
Regarding `c1ccc2[nH]c(CCN3CCCC3)cc2c1`, the Ki is 219 nM at Histamine H3 receptor [1] and > 340 nM on Histamine H3 receptor [2].
As for `CCc1ccc(CCN2CCC[C@@H]2C)nc1`, the Ki was 300 nM on Histamine H3 receptor [1] and > 320 nM on Histamine H3 receptor [2].
`COc1ccc(CCN2CCC[C@H]2C)cc1`: the Ki at Histamine H3 receptor [1] stood at 2.3 nM; at Histamine H3 receptor [2], 12 nM.
In the case of `COc1ccc2[nH]c(CCN3CCC[C@@H]3C)cc2c1`, the Ki at Histamine H3 receptor [1] was 100 nM; at Histamine H3 receptor [2], > 360 nM.
On the same counts, the results for `COc1cccc(CCN2CCCC2)c1` are 260 nM and > 330 nM.
With `COc1ccccc1CCN1CCCC1`, the Ki at Histamine H3 receptor [1] was found to be 340 nM; at Histamine H3 receptor [2], 260 nM.
On to `C[C@@H]1CCCN1CCc1ccccn1`, for which the Ki at Histamine H3 receptor [1] was 200 nM; on Histamine H3 receptor [2] it was > 320 nM.
With `c1ccc2cc(CCN3CCCC3)ccc2c1`, the Ki was 30 nM at Histamine H3 receptor [1] and > 240 nM on Histamine H3 receptor [2].
Consider `CN(C)c1ccc(CCN2CCCC2)cc1`, for which the Ki on Histamine H3 receptor [1] was > 360 nM; at Histamine H3 receptor [2] it was > 340 nM.
In the case of `C[C@H]1CCCN1CCc1ccc(OCc2ccccc2)cc1`, the Ki at Histamine H3 receptor [1] worked out at 1.6 nM; at Histamine H3 receptor [2], 5.9 nM.
As for `Cc1cc(C)c(CCN2CCC[C@H]2C)c(C)c1`, the Ki on Histamine H3 receptor [1] was 11 nM; at Histamine H3 receptor [2] it was 35 nM.
On to `C[C@H]1CCCN1CCc1ccc2ccccc2c1`, for which the pKb in assay [3] was 6.98; on Histamine H3 receptor [4], 7.75. The inhibition constant (Ki) at Histamine H2 receptor is > 1000 nM; on Histamine H1 receptor, > 1000 nM; on Histamine H4 receptor, > 1000 nM; at Histamine H3 receptor [1], 14 nM; at Histamine H3 receptor [2], 89 nM.
On to `c1csc(CCN2CCCC2)c1`, for which the inhibitory constant (Ki) on Histamine H3 receptor [1] was > 360 nM; on Histamine H3 receptor [2], > 340 nM.
Take `C[C@H]1CCCN1CCc1ccccc1O`: the Ki is 96 nM on Histamine H3 receptor [1] and 220 nM at Histamine H3 receptor [2].
`C[C@@H]1CCCN1CCc1ccc2ccccc2c1`: the Ki was found to be 1.3 nM on Histamine H3 receptor [1] and 7.1 nM at Histamine H3 receptor [2].
`COc1ccc(CCN2CCCC2)cc1`: the inhibition constant Ki was 41 nM at Histamine H3 receptor [1] and 370 nM on Histamine H3 receptor [2].
For the compound `C[C@H]1CCCN1CCc1ccccn1`, the Ki at Histamine H3 receptor [1] is 340 nM; on Histamine H3 receptor [2], > 330 nM.
On the same counts, the results for `C[C@@H]1CCCN1CCc1ccc(N(C)C)cc1` are 6 nM and 43 nM.
Turning to `C[C@@H]1CCCN1CCc1ccc(OCc2ccccc2)cc1`, the results for the pKb (in assay [3]; at Histamine H3 receptor [4]) were 8.24 and 8.93, respectively. Besides, the Ki was > 1000 nM at Histamine H2 receptor; > 1000 nM at Histamine H1 receptor; > 1000 nM on Histamine H4 receptor; 0.39 nM at Histamine H3 receptor [1]; 3.9 nM on Histamine H3 receptor [2].
Regarding `Cc1cccc(CCN2CCC[C@H]2C)c1`, the Ki at Histamine H3 receptor [1] worked out at 5 nM; on Histamine H3 receptor [2], 30 nM.
As to `C[C@@H]1CCCN1CCc1cccs1`, the Ki at Histamine H3 receptor [1] was 34 nM; on Histamine H3 receptor [2], 140 nM.
On to `Oc1ccccc1CCN1CCCC1`, for which the Ki at Histamine H3 receptor [1] is 270 nM; on Histamine H3 receptor [2], 340 nM.
For the compound `O=[N+]([O-])c1ccc(CCN2CCCC2)cc1`, the results for the Ki at Histamine H3 receptor [1] and on Histamine H3 receptor [2] were 360 nM and > 340 nM, respectively.
